Reference: ChEMBL document CHEMBL5678818, “Discovery of potent SOS1 inhibitors that block RAS activation via disruption of the RAS-SOS1 interaction” (Proc Natl Acad Sci U S A, 2019)
Active and inactive are the calls of the source. The rule behind the calls is not given here.

What was measured:
[1] = target: Calcium/calmodulin-dependent protein kinase type 1B (Homo sapiens) (UniProt Q6P2M8); assay: Inhibition of CAMK1B (unknown origin) assessed as residual activity at 1000 nM by KINOMEscan analysis relative to control
Calu-1 = assay: Effect on total ERK level in human Calu-1 cells incubated for 24 hrs by HTRF analysis; format: functional, cell-based
Outline: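 Calu-1 cells carry two KRAS G12C alleles and were sourced from CLS. Total and pERK levels were both analyzed after compound treatment.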

[2] = test system: GTPase KRas (Homo sapiens), P01116 [G12C]; assay: Stabilization of N-terminal GST-tagged recombinant human KRAS G12C mutant (1 to 169 residues) expressed in Escherichia coli assessed as change in melting temperature at 100 uM with heating from 25 to 85 degreeC by thermal shift assay
[3] = target: Activin receptor type-1-like (Homo sapiens) (UniProt P37023); assay: Inhibition of ACVRL1 (unknown origin) assessed as residual activity at 100 nM by KINOMEscan analysis relative to control
[4] = target: Mitogen-activated protein kinase 11 (Homo sapiens) (UniProt Q15759); assay: Inhibition of p38-beta (unknown origin) assessed as residual activity at 100 nM by KINOMEscan analysis relative to control
[5] = target: T1, Dual specificity mitogen-activated protein kinase kinase 5 (Homo sapiens) (UniProt Q13163); assay: Inhibition of MEK5 (unknown origin) assessed as residual activity at 100 nM by KINOMEscan analysis relative to control
T1 sequence (whole entry): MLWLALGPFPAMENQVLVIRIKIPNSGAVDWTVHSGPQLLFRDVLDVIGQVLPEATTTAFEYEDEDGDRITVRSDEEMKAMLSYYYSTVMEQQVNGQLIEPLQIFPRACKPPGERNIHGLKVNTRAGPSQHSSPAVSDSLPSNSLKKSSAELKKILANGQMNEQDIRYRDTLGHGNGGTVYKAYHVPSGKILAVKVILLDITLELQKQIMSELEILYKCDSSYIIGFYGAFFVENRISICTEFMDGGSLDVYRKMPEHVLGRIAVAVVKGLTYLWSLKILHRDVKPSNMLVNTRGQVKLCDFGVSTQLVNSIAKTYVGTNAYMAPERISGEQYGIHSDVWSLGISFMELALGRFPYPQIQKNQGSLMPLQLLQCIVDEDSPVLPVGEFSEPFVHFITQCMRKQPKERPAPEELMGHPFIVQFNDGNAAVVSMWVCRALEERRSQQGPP

[6] = target: T2, Serine/threonine-protein kinase D1 (Homo sapiens) (UniProt Q15139); assay: Inhibition of PRKD1 (unknown origin) assessed as residual activity at 100 nM by KINOMEscan analysis relative to control
T2 sequence (whole entry): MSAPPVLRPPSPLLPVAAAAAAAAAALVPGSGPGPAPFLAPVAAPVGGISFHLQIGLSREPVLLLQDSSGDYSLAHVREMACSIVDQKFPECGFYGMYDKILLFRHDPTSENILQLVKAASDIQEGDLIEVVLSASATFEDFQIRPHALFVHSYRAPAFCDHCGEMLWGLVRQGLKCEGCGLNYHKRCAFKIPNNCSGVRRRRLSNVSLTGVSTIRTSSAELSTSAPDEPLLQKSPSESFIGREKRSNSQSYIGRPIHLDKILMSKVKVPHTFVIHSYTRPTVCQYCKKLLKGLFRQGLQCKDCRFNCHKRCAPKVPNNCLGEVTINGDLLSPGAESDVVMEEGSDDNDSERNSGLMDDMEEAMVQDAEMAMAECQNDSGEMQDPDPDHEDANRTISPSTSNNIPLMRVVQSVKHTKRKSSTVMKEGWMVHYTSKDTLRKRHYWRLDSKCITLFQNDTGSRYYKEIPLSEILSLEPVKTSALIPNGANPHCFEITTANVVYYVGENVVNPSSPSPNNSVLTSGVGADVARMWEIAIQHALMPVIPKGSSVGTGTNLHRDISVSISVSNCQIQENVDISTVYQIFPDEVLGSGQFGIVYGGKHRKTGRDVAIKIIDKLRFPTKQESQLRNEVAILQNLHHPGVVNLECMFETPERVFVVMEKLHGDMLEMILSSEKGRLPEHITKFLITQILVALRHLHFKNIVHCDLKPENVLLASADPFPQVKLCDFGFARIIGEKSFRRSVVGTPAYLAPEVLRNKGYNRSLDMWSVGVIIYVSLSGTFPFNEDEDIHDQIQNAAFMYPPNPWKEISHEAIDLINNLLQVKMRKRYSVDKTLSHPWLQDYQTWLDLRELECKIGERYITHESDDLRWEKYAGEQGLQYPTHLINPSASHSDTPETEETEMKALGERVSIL

[7] = target: T3, Serine/threonine-protein kinase Sgk1 (Homo sapiens) (UniProt O00141); assay: Inhibition of SGK (unknown origin) assessed as residual activity at 100 nM by KINOMEscan analysis relative to control
T3 sequence (whole entry): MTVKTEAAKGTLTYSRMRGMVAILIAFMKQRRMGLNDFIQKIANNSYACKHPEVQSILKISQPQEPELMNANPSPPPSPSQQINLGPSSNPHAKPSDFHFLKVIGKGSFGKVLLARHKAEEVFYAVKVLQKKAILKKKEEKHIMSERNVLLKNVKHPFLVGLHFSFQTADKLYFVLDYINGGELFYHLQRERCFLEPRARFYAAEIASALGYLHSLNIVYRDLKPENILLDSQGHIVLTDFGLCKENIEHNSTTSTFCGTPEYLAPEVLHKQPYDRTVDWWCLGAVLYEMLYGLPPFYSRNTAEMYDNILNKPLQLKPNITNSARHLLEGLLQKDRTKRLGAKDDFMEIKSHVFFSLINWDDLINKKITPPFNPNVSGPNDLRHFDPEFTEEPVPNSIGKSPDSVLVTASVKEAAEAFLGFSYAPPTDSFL

[8] = target: Misshapen-like kinase 1 (Homo sapiens) (UniProt Q8N4C8); assay: Inhibition of MINK (unknown origin) assessed as residual activity at 100 nM by KINOMEscan analysis relative to control
[9] = target: Serine/threonine-protein kinase tousled-like 2 (Homo sapiens) (UniProt Q86UE8); assay: Inhibition of TLK2 (unknown origin) assessed as residual activity at 100 nM by KINOMEscan analysis relative to control
[10] = target: Ribosomal protein S6 kinase alpha-3 (Homo sapiens) (UniProt P51812); assay: Inhibition of N-terminal RSK2 kinetic domain 1 (unknown origin) assessed as residual activity at 100 nM by KINOMEscan analysis relative to control
[11] = test system: Phosphatidylinositol 4,5-bisphosphate 3-kinase catalytic subunit alpha isoform (Homo sapiens), P42336 [E542K]; assay: Inhibition of PIK3CA E542K mutant (unknown origin) assessed as residual activity at 100 nM by KINOMEscan analysis relative to control
[12] = target: Tyrosine-protein kinase receptor UFO (Homo sapiens) (UniProt P30530); assay: Inhibition of AXL (unknown origin) assessed as residual activity at 100 nM by KINOMEscan analysis relative to control

Compound: COc1cc2nc(C)nc(N[C@H](C)c3cccc(-c4cn[nH]c4)c3)c2cc1OC
- Activity [1]: 85%

Compound: CNCc1ccccc1-c1csc([C@@H](C)Nc2nc(C)nc3cc(OC)c(OC)cc23)c1 [BAY-293]
- Activity (Calu-1): inactive
- ΔTm [2]: 0.21 °C

Compound: COc1cc2ncnc(N[C@H](C)c3cccc4ccccc34)c2cc1OC
- Activity [3]: 82%
- Activity [4]: 81%
- Activity [5]: 83%
- Activity [6]: 84%
- Activity [7]: 87%
- Activity [8]: 77%
- Activity [9]: 91%
- Activity [10]: 70%
- Activity [11]: 74%
- Activity [12]: 86%
